Measured values as given in ChEMBL document CHEMBL2346518, “Synthesis and evaluation of nicotinamide derivative as anti-angiogenic agents” (Bioorg Med Chem Lett, 2013).
The source made the active and inactive calls. The rule behind the calls is not given here.

Columns and labels:
[1] = tested on: HUVEC; test: Inhibition of VEGF-induced human HUVEC cell migration incubated 1 hr prior to VEGF-challenge measured after 24 hrs by wound healing assay; format: functional, cell-based
In short: (§1)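 Wound made with a scraper in near-confluent HUVECs. Cells pretreated 1 h with compound (10–100 nM), then migration induced with VEGF 10 ng/ml. Wound area photographed after 24 h.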

[2] = molecular target: Vascular endothelial growth factor receptor 2 (Homo sapiens) (UniProt P35968); test: Inhibition of VEGF-induced VEGFR phosphorylation at Tyr1175 in human HUVEC cell at 10 to 100 nM incubated 1 hr prior to VEGF-challenge measured after 5 mins by Western blot analysis
In short: (§2)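 HUVECs pretreated 1 h with compound (10, 50 or 100 nM), then stimulated with VEGF 10 ng/ml. Phospho-VEGFR2 read at 5 min and phospho-Akt at 30 min by Western blot.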

[3] = tested on: Aorta; test: Inhibition of VEGF-induced microvessel sprouting around Sprague-Dawley rat aortic rings; format: functional, tissue-based
In short: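 Aortas from Sprague-Dawley rats cleaned of periadventitial fat and cut into 1–1.5 mm rings. Rings embedded in Matrigel with VEGF ± compound (10, 50, 100 nM); medium alone as control. Sprouts fixed and photographed after 7 days at ×100. Three independent experiments.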

[4] = molecular target: Vascular endothelial growth factor receptor 2 (Homo sapiens) (UniProt P35968); test: Inhibition of VEGF-induced VEGFR2 in human HUVEC cell assessed as AKT phosphorylation at Ser473 incubated 1 hr prior to VEGF-challenge measured after 30 mins by Western blot analysis; in short: as §2
[5] = tested on: HUVEC; test: Inhibition of VEGF-induced human HUVEC cell proliferation at 10 to 100 nM incubated 1 hr prior to VEGF-challenge measured after 24 hrs by BrdU incorporation assay; format: functional, cell-based
In short: (§3)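 HUVECs pretreated 1 h with compound (100 nM single point, or 10, 50, 100 nM), then VEGF 10 ng/ml for 24 h. BrdU incorporation detected with anti-BrdU monoclonal antibody and peroxidase secondary, absorbance at 450 nm. Means of three experiments ± SD. ANOVA/Dunnett.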

[6] = tested on: HUVEC; test: Inhibition of VEGF-induced human HUVEC cell migration incubated 1 hr prior to VEGF-challenge measured after 24 hrs by Trans-well assay; format: functional, cell-based
In short: (§4)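 Boyden chamber with 8 μm pore membrane. HUVECs in upper chamber with compound in 0.1% EBM; VEGF 10 ng/ml in lower chamber. Cells that migrated through the pores counted after 24 h. Means of three experiments ± SD. ANOVA with Dunnett's test.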

[7] = tested on: HUVEC; test: Inhibition of VEGF-induced human HUVEC cell migration at 10 to 100 nM incubated 1 hr prior to VEGF-challenge measured after 24 hrs by wound healing assay; format: functional, cell-based; in short: as §1
[8] = tested on: HUVEC; test: Inhibition of VEGF-induced human HUVEC cell proliferation incubated 1 hr prior to VEGF-challenge measured after 24 hrs by BrdU incorporation assay; format: functional, cell-based; in short: as §3
[9] = molecular target: Vascular endothelial growth factor receptor 2 (Homo sapiens) (UniProt P35968); test: Inhibition of VEGF-induced VEGFR2 phosphorylation at Tyr1175 in human HUVEC cell incubated 1 hr prior to VEGF-challenge measured after 5 mins by PathScan ELISA
In short: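 HUVECs given compound (10, 50 or 100 nM) 1 h before 5 min VEGF (10 ng/ml). VEGFR2 Tyr1175 phosphorylation measured by PathScan ELISA. Means of three experiments ± SD. ANOVA with Dunnett's post-hoc test.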

[10] = tested on: HUVEC; test: Inhibition of VEGF-induced human HUVEC cell migration at 10 nM incubated 1 hr prior to VEGF-challenge measured after 24 hrs by Trans-well assay; format: functional, cell-based; in short: as §4
[11] = molecular target: Vascular endothelial growth factor receptor 2 (Homo sapiens) (UniProt P35968); test: Inhibition of VEGF-induced VEGFR in human HUVEC cell assessed as AKT phosphorylation at Ser473 at 10 to 100 nM incubated 1 hr prior to VEGF-challenge measured after 30 mins by Western blot analysis; in short: as §2
[12] = tested on: HUVEC; test: Inhibition of VEGF-induced human HUVEC cell capillary tube formation incubated prior to VEGF-challenge; format: functional, cell-based
In short: (§5)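 HUVECs pretreated 1 h with compound, then seeded at 4 to 7 × 10⁴ cells on growth-factor-reduced Matrigel in EBM with or without VEGF 10 ng/ml. Tubular structures photographed after 6 h at ×100. Means of three experiments ± SD. ANOVA/Dunnett.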

[13] = tested on: HUVEC; test: Inhibition of VEGF-induced human HUVEC cell capillary tube formation at 10 to 100 nM incubated prior to VEGF-challenge; format: functional, cell-based; in short: as §5
[14] = molecular target: Vascular endothelial growth factor receptor 2 (Homo sapiens) (UniProt P35968); test: Inhibition of VEGF-induced VEGFR2 phosphorylation at Tyr1175 in human HUVEC cell incubated 1 hr prior to VEGF-challenge measured after 5 mins by Western blot analysis; in short: as §2

Sequence of Vascular endothelial growth factor receptor 2 (Homo sapiens) (P35968 whole entry): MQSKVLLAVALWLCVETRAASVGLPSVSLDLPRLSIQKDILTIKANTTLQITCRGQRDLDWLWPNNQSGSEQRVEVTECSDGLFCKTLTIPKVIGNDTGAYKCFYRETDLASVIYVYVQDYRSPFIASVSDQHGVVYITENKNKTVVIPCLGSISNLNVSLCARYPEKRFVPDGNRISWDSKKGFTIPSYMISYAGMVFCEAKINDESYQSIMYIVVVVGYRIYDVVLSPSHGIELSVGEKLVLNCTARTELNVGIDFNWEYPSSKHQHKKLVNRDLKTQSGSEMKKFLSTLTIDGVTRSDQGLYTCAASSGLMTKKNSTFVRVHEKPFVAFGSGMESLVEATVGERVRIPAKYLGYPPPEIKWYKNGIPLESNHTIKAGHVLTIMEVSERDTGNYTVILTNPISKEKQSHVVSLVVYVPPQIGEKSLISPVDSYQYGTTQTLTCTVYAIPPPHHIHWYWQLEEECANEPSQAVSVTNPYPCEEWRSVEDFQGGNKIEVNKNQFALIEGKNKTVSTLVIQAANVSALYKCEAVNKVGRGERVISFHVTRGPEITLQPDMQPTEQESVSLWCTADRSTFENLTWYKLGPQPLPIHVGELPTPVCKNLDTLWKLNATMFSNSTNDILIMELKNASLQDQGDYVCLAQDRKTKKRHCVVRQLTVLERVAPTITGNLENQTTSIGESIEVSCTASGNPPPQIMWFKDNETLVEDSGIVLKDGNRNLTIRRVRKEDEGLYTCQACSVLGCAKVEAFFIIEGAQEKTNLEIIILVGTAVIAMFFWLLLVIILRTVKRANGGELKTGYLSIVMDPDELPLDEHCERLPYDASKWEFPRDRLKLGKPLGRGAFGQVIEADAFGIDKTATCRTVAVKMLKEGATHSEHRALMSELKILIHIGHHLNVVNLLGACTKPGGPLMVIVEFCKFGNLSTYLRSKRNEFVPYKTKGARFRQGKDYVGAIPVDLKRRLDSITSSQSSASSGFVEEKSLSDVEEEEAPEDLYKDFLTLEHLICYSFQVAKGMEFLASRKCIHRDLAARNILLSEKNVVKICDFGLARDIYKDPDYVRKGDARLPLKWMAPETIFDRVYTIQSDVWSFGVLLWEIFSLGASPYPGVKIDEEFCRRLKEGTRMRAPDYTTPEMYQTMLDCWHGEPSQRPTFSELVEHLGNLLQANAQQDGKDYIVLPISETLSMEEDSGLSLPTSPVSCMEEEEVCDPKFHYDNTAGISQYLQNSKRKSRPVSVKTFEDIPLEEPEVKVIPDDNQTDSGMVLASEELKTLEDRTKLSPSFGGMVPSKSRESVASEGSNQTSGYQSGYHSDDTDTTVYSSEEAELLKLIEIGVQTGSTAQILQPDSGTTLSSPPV

| inhibition [2] | inhibition [4] | inhibition [9] | inhibition [11] | inhibition [14] | Compound | inhibition [1] | inhibition [3] | inhibition [5] | inhibition [6] | inhibition [7] | inhibition [8] | inhibition [10] | inhibition [12] | inhibition [13] |
| --- | --- | --- | --- | --- | --- | --- | --- | --- | --- | --- | --- | --- | --- | --- |
| Active | Dose-dependent effect | Dose-dependent effect | Active | Dose-dependent effect | CC(c1ncnc(Cl)c1F)N1CCC(Nc2ncccc2C(=O)Nc2cccc(Cl)c2)CC1 (stereo not given) | Dose-dependent effect | Dose-dependent effect | Active | Dose-dependent effect | Dose-dependent effect | Dose-dependent effect | Active | Dose-dependent effect | Active |
|  |  |  |  |  | O=C(Nc1cccc(Cl)c1)c1cccnc1NC1CCN(Cc2ccccc2)CC1 |  |  | Active |  |  |  |  |  |  |
